TRPC4 inh: TRPC4 (mouse) channel inhibition. 0.39% of 300,000 active. HEK293 TRPC4beta/mu-opioid, DAMGO-evoked Fluo4 calcium flux; active compounds read low. B-score at 10 µM. Q9QUQ5;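 active means B-score over 3 SD under the library average, no early fluorescence shift, positive overall ratio signal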
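Assay system: HEK293 cells with stable TRPC4beta plus mu-opioid receptor expression; Probe or stimulus: DAMGO in two steps, submaximal then maximal; Dosing: single-point compound dosing; Measured by: Fluo4 calcium-dye fluorescence, kinetic read; Read-out basis: B score from integrated Fluo4 fluorescence ratio.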
TRPC6 act: activators of mouse TRPC6 channel. HEK293-TRPC6 membrane potential dye fluorescence; active compounds read high. B-score at 10 µM. 0.13% of 310,000 active. Q61143;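 active means B-score of the integrated fluorescence ratio above library mean plus 3 SD, and starting fluorescence ratio within library mean plus 5 SD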;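 further: higher score means more depolarization so channel activation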
TRPC4 agonist: activators of mouse TRPC4 channel. AID 2237. B-score at 10 µM. HEK293 TRPC4beta/mu-opioid, Fluo4 calcium fluorescence; active compounds read high. 0.49% of 310,000 active;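 active means B-score above 5 SD of library B-scores, and initial fluorescence ratio not above library mean plus 5 SD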;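 further: positive B-score marks a calcium rise read as TRPC4 activation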
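Assay system: HEK293 cells stably co-expressing mouse TRPC4beta and mu-opioid receptor / Timing: Fluo4 dye loading 45 min at room temperature, 110 s recording / Signal: Fluo4 calcium-sensitive dye fluorescence, kinetic, 1 Hz baseline / Read-out: integrated baseline-normalised fluorescence ratio, converted to per-well B score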
TRPC4 PAM: TRPC4 (mouse) allosteric potentiation | 0.42% of 310,000 active | B-score at 10 µM | AID 2227 | HEK293 TRPC4beta/mu-opioid, DAMGO EC20, Fluo-4 Ca2+ flux; active compounds read high | Q9QUQ5;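 active means B-score of calcium response area above 5 SD of library B-scores, with initial fluorescence ratio within 5 SD of library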;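 further: B-score of integrated fluorescence ratio over time as area under calcium response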
TRPC6 inhibitor: blocks the mouse TRPC6 cation channel. Q61143. HEK293-TRPC6, membrane potential dye, ACh-evoked depolarization; active compounds read low. B-score at 10 µM. 1.1% of 310,000 active;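 active means B-score under library mean minus 3 SD, initial fluorescence not abnormally high, positive integrated signal ratio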;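 further: B-score derived from integrated fluorescence ratio over the kinetic read; more negative B-score means stronger inhibition of depolarization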
TRPC4 sel inh 2: second selectivity test of TRPC6 inhibitors: effect on mouse TRPC4; shares compounds with TRPC6 inhibitor; inhibition, % at 10 µM; 42% of 920 active; HEK293 TRPC4/MOR, membrane potential dye fluorescence; channel activated by saturating DAMGO dose;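 active means compounds whose fluorescence signal differed from control wells by over 3 SD, either direction, in both duplicate plates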
TRPC4 spec: tests whether TRPC6 inhibitors also affect mouse TRPC4. AID 2777. shares compounds with TRPC6 inhibitor. activity change, negative = inhibition, % at 10 µM. 61% of 920 active. HEK293 TRPC4/mu-opioid, membrane potential fluorescence;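 active means rise or fall in signal beyond 3 SD of buffer-only wells in both replicate plates, either sign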;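 further: integrated kinetic ratio of fluorescence range over baseline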
HEK293 MPD ctr 2-1: parental HEK293 nonspecific activity of TRPC6 inhibitors, second screen; 31% of 920 active; shares compounds with TRPC6 inhibitor; parental HEK293 membrane potential dye fluorescence; maximal acetylcholine challenge after compound addition; signal change vs control, % at 10 µM; AID 2779;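 active means membrane potential signal moving either way by over 3 SD of the maximum-effect control, in both duplicate plates, meaning non-specific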
HEK293 MPD ctr-1: checks TRPC6 inhibitor effects in parental HEK293 cells; shares compounds with TRPC6 inhibitor; AID 2780; 60% of 920 active; parental HEK293 membrane potential dye fluorescence; membrane potential signal change, % at 10 µM;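 active means membrane potential signal shifting up or down by more than 3 SD of buffer-only wells, on both duplicate plates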
HEK293 MPD ctr-2: checks TRPC6 modulator effects in parental HEK293 cells; shares compounds with TRPC6 inhibitor; membrane potential dye fluorescence; membrane potential signal change, % at 10 µM; 51% of 2,400 active;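 active means membrane potential signal moves up or down beyond 5 SD from buffer-only wells, on both duplicate plates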
HEK293 MPD ctr 2-2: parental HEK293 nonspecific activity of TRPC6 modulators, second screen; shares compounds with TRPC6 inhibitor; membrane potential dye fluorescence; after compound, maximal acetylcholine stimulation; inhibition, % at 10 µM; 14% of 2,400 active; AID 488926;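 active means membrane potential signal drops by more than 5 SD from the mean control signal, in both duplicate plates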;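 further: plate controls were acetylcholine ECmax control wells for no effect and buffer only wells for full effect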
TRPC4/MOR mod: mouse TRPC4 off-target activity of TRPC6 modulators; shares compounds with TRPC6 inhibitor; HEK293 TRPC4/mu-opioid, membrane potential fluorescence; percent change from control (negative = decrease, positive = increase), % at 10 µM; 69% of 2,400 active; AID 488927;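 active means membrane potential signal moved up or down beyond 5 SD of buffer control wells, in both duplicate plates, actives on both sides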;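 further: plate controls were assay buffer wells for no effect and DAMGO maximal-effect wells for full effect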
TRPC4 ctr inh 2: second check of whether TRPC6 modulators also affect mouse TRPC4 | shares compounds with TRPC6 inhibitor | inhibition, % at 10 µM | 55% of 2,400 active | HEK293 TRPC4/mu-opioid, membrane potential dye fluorescence; stimulated with maximal-effect DAMGO;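 active means drop in membrane potential signal beyond 5 SD of the control wells in both duplicate plates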;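 further: TRPC4 counter screen for TRPC6 hits run under conditions tuned for TRPC6 not TRPC4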
TRPC6 inh conf: confirmation of mouse TRPC6 inhibitors; shares compounds with TRPC6 inhibitor; HEK293-TRPC6, membrane potential dye, ACh-evoked depolarization; inhibition, % at 10 µM; 43% of 3,300 active; AID 488960;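 active means fluorescence ratio falls more than 5 SD below the full-stimulation control mean, in both duplicate runs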;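 further: integrated fluorescence ratio of peak minus minimum over baseline after agonist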
TRPC6 act conf: mouse TRPC6 activator confirmation | shares compounds with TRPC6 inhibitor | HEK293-TRPC6 membrane potential dye fluorescence, FDSS | activation, % at 10 µM | 11% of 2,800 active;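 active means ratio signal rise beyond 5 SD above unstimulated control wells' mean, seen in both duplicate runs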;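 further: plate controls were buffer EC0 wells for no effect and acetylcholine ECmax response for full effect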
Numbers without * were called inactive; i = inactive; . = not tested or not shown. In the library only some 2.3% were active in any assay of this set; here they are far more common.

SMILES | TRPC4 inh | TRPC6 act | TRPC4 agonist | TRPC4 PAM | TRPC6 inhibitor | HEK293 MPD ctr-2 | HEK293 MPD ctr 2-2 | TRPC4/MOR mod | TRPC4 ctr inh 2 | TRPC6 inh conf | TRPC6 act conf | others
CC(Oc1ccc(Br)cc1)C(=O)NC1CCN(Cc2ccccc2)CC1 (stereo not given) | i | i | i | i | i | . | . | . | . | . | .
Nc1cc2c3c(cccc3c1)C(=O)N(CCN1CCCC1)C2=O | i | i | i | i | i | . | . | . | . | . | .
CCN1CCN(c2ccc(S(=O)(=O)N3CCCCC3)cc2NC(=O)c2cccc(C)c2)CC1 | i | i | i | i | i | . | . | . | . | . | .
O=C1COc2ccc(S(=O)(=O)N3CCCC3)cc2N1 | i | i | i | i | i | . | . | . | . | . | .
CCN(CC)CCC/C(=N\O)C(O)(c1ccccc1)c1ccccc1 | i | i | i | i | -9.4* | . | . | . | . | 88%* | i | TRPC4 sel inh 2=i;TRPC4 spec=0.0%*;HEK293 MPD ctr 2-1=-37%*;HEK293 MPD ctr-1=i
COc1ccccc1OCC(=O)NCC1CCCN(Cc2cnn(C)c2C)C1 (stereo not given) | i | i | i | i | i | . | . | . | . | . | .
O=c1c2ccccc2oc2ccc(NCCCN3CCOCC3)cc12 | i | i | i | i | i | . | . | . | . | . | .
Cc1cccc(C)c1NC(=S)NCCc1ccccn1 | i | i | i | i | i | . | . | . | . | . | .
COc1ccc(-c2nn(-c3ccccc3)cc2CNC(C)Cn2cncn2)c(F)c1 (stereo not given) | i | i | i | i | i | . | . | . | . | . | .
CCOc1c(OC)ccc2c3c(c(=O)oc12)CCCC3 | i | i | i | i | i | . | . | . | . | . | .
COC(=O)c1cc2c(=O)n3ccccc3nc2n(Cc2cccnc2)c1=N | i | i | i | i | -7.8* | . | . | . | . | i | i | TRPC4 sel inh 2=75%*;TRPC4 spec=-33%*;HEK293 MPD ctr 2-1=i;HEK293 MPD ctr-1=-520%*
COc1cc2nc(N(CCCN(C)C)C(=O)c3ccc(S(=O)(=O)N4CCc5ccccc54)cc3)sc2cc1OC | i | i | i | i | i | . | . | . | . | . | .
CC(=O)Oc1cc2c3c(c1)/C(=C1/SC(=S)NC1=O)C(=O)N3C(C)(C)C=C2C | i | i | i | i | -5.7* | -112%* | i | -28%* | 83%* | 58%* | i
CN1CCN(c2nc(N3CCN(CCO)CC3)nc3ccccc23)CC1 | i | i | i | i | -7.1* | -453%* | 84%* | -72%* | 72%* | 80%* | i
C(#Cc1ccccc1)C[N+]1(CC#Cc2cccc3ccccc23)CCCC1 | i | i | i | i | -5.5* | i | i | -14%* | i | i | i
COc1cc(-c2nc3ccc(C)cn3c2Nc2ccc3c(c2)OCCO3)ccc1O | i | i | i | i | -8.4* | . | . | . | . | i | i | TRPC4 sel inh 2=54%*;TRPC4 spec=-11%*;HEK293 MPD ctr 2-1=i;HEK293 MPD ctr-1=-322%*
Cn1c(/N=C/c2cccs2)nc2ccccc21 | i | i | i | i | i | . | . | . | . | . | .
N=c1c(C(=O)NCc2ccco2)cc2c(=O)n3ccccc3nc2n1CCc1ccccc1 | i | i | i | i | -5.8* | -80%* | i | -30%* | 52%* | 46%* | i
CC(C)Cn1c(=O)c(C(=O)Nc2ccncc2)c(O)c2ccccc21 | i | i | i | i | -12* | . | . | . | . | 84%* | i | TRPC4 sel inh 2=i;TRPC4 spec=-15%*;HEK293 MPD ctr 2-1=-84%*;HEK293 MPD ctr-1=i
c1ccc(-c2nc(NCc3cccs3)c3ccccc3n2)cc1 | i | i | i | i | i | . | . | . | . | . | .
O=C(CCN1N=C(c2ccccc2)CCC1=O)NCC1COc2ccccc2O1 (stereo not given) | i | i | i | i | i | . | . | . | . | . | .
c1ccc(-c2nc(NCCCN3CCOCC3)c3ccccc3n2)cc1 | i | i | i | i | -11* | -168%* | i | -36%* | 68%* | 58%* | i
COc1ccc(OCCNC(=O)C(c2ccccc2)c2ccccc2)cc1 | i | i | i | i | i | . | . | . | . | . | .
CCOC(=O)c1nc2cc3n(c(C)c-2c1C)C(C)C(CC)=C3C (stereo not given) | i | i | i | i | -6.5* | 158%* | 174%* | 24%* | 34%* | 52%* | i
O=C(Nc1cc2c3c(c1)C1CCCC1CN3CC1CCCC21)c1ccccc1 (stereo not given) | i | i | i | i | -5.9* | -70%* | i | -16%* | i | i | i
Cc1nnc(NC(=O)CSc2nnc(CCc3nc4ccccc4[nH]3)n2C)s1 | i | 14* | i | i | i | 261%* | i | 40%* | i | i | 108%*
CCOC(=O)c1cnc2ccc(OC)cc2c1NCc1ccccc1 | i | i | i | i | i | . | . | . | . | . | .
CN(C)Cc1c(O)ccc2cc(-c3nc4ccccc4n3C)c(=O)oc12 | i | i | i | i | -5* | 444%* | i | -24%* | i | i | i
CCN(CC)CCn1c(=N)n(CCO)c2ccccc21 | i | i | i | i | i | . | . | . | . | . | .
